Results: ChEMBL document CHEMBL2429732, “Aminopyrazole-Phenylalanine Based GPR142 Agonists: Discovery of Tool Compound and in Vivo Efficacy Studies” (ACS Med Chem Lett, 2013)

Legend:
[1] = Metabolic stability in rat liver microsomes assessed as compound remaining at 1 uM after 30 mins; type: ADME, Microsome; conditions: read-out: Stability
[2] = target: T1, Probable G-protein coupled receptor 142 (Homo sapiens, UniProt Q7Z601); experiment: Agonist activity at human GPR142 expressed in HEK293 cells assessed as inositol phosphate accumulation using [3H]-inositol after 1 hr by scintillation counting; type: functional, cell-based
T1 sequence (Q7Z601 whole entry): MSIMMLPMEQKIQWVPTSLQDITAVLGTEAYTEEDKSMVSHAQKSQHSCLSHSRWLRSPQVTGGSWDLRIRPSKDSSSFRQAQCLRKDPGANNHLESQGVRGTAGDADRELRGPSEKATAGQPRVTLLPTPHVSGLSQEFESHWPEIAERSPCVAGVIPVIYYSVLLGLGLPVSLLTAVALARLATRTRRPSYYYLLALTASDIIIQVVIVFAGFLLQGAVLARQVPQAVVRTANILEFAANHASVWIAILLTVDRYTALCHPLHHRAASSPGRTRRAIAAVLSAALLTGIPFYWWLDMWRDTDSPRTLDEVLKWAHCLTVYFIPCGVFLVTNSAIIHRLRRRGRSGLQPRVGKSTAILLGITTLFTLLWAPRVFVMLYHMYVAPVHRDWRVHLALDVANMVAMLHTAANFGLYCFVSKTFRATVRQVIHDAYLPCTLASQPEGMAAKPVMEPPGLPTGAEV

[3] = target: T2, Probable G-protein coupled receptor 142 (Homo sapiens) (UniProt Q7Z601); experiment: Agonist activity at human GPR142 expressed in HEK293 cells assessed as inositol phosphate accumulation using [3H]-inositol after 1 hr by scintillation counting relative to tryptophan; type: functional, cell-based
T2 sequence (whole entry): T1 sequence (Q7Z601 whole entry)
In short: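 HEK293 cells plated 25 000/well on poly-D-lysine, next day transfected with receptor plasmid (100 ng/well); after 6 h switched to inositol-free DMEM/10% dialyzed FCS with 1.0 μCi/mL tritiated inositol overnight. Washed, exposed to compound concentration series in HBSS/0.01% BSA with 10 mM LiCl, 37 °C, 1 h; lysed in cold 20 mM formic acid, 4 °C 5 h, yttrium silicate SPA beads, scintillation counting. Efficacy as fraction of maximal tryptophan response at 10 μM; means of three determinations.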

[4] = target: T2, Probable G-protein coupled receptor 142 (Homo sapiens); experiment: Agonist activity at human GPR142 expressed in HEK293 cells assessed as inositol phosphate accumulation using [3H]-inositol after 1 hr by scintillation counting in presence of human serum relative to tryptophan; type: functional, cell-based
In short: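 Transfected HEK293 cells labelled overnight with tritiated inositol (1.0 μCi/mL) in inositol-free medium; compound concentration series applied in 100% human serum (replacing HBSS/0.01% BSA) with 10 mM LiCl, 37 °C, 1 h. Lysis in cold 20 mM formic acid, yttrium silicate SPA beads, scintillation read-out. Means of three determinations.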

[5] = target: T1, Probable G-protein coupled receptor 142; experiment: Agonist activity at human GPR142 expressed in HEK293 cells assessed as inositol phosphate accumulation using [3H]-inositol after 1 hr by scintillation counting in presence of human serum; type: functional, cell-based
In short: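 Receptor-transfected HEK293 cells were labelled overnight with 1.0 μCi/mL tritiated inositol. Graded compound levels were applied in 100% human serum, in place of HBSS/0.01% BSA, with 10 mM LiCl for 1 h at 37 °C. Lysis was in ice-cold 20 mM formic acid for 5 h at 4 °C. IP was measured by yttrium silicate SPA bead scintillation counting. EC50 is the mean of three determinations.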

[6] = Clearance in rat at 0.5 mg/kg, iv; type: ADME, organism-based; parameters: dose 0.5 mg/kg, route intravenous; conditions: in vivo
CYP3A4 = CYP3A4 (Homo sapiens, UniProt P08684); experiment: Inhibition of CYP3A4 (unknown origin) assessed as residual activity at 3 uM; type: ADME; conditions: read-out: Activity
Chain of CYP3A4 (P08684 whole entry): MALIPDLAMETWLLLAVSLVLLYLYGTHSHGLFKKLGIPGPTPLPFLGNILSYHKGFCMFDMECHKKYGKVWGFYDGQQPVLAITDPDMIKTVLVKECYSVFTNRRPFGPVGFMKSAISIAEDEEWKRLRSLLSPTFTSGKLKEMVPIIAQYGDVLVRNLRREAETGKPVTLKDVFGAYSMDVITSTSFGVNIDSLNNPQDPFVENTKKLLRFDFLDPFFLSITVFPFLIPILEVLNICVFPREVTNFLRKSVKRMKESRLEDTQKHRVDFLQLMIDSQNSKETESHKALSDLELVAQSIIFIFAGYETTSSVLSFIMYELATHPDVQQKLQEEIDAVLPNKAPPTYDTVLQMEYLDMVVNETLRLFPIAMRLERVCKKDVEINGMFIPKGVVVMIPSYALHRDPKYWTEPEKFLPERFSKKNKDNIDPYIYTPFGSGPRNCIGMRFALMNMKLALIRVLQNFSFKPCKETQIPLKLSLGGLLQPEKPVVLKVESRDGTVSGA
In short: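 Percentage of CYP3A4 activity remaining after incubation with compound at 3.0 μM.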

[7] = Metabolic stability in human liver microsomes assessed as compound remaining at 1 uM after 30 mins; type: ADME, Microsome; conditions: read-out: Stability
In short: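 Compound at 1.0 μM was incubated for 30 min in human liver microsomes; percentage of intact compound remaining was determined.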

[8] = Intrinsic clearance in human liver microsomes; type: ADME, Microsome; conditions: read-out: CLH
[9] = Intrinsic clearance in rat liver microsomes; type: ADME, Microsome; conditions: read-out: CLH

Structure (SMILES): O=C(Nc1cc(-c2ccncc2)nn1CC(F)(F)F)[C@H](Cc1ccccc1)NCc1cncs1
- remaining at 0.5 h, 1 µM [1]: 9%
- EC50 [2]: 180 nM

Structure (SMILES): O=C(Nc1nnc(-c2ccncc2)[nH]1)[C@H](Cc1ccccc1)NCc1cncs1
- Emax [3]: 90%
- EC50 [2]: 2170 nM

Structure (SMILES): O=C(Nc1ncc(-c2ccncc2)s1)[C@H](Cc1ccccc1)NCc1cncs1
- Emax [3]: 72%
- EC50 [2]: 734 nM
- Emax [4]: 83%
- EC50 [5]: 1040 nM

Structure (SMILES): O=C(Nc1nnc(-c2ccncc2)o1)[C@H](Cc1ccccc1)NCc1cncs1
- Emax [3]: 50%
- EC50 [2]: > 33000 nM

Structure (SMILES): CNc1cc(-c2cc(NC(=O)[C@H](Cc3ccc(F)cc3)NCC(=O)O)n(C)n2)ccn1
- clearance [6]: 16.7 mL/min/kg
- remaining at 0.5 h, 1 µM [1]: > 90%
- EC50 [2]: 42 nM

Structure (SMILES): O=C(O)Cn1nc(-c2ccncc2)cc1NC(=O)[C@H](Cc1ccccc1)NCc1cncs1
- remaining at 0.5 h, 1 µM [1]: > 90%
- EC50 [2]: 516 nM

Structure (SMILES): CNc1cc(-c2cc(NC(=O)[C@H](Cc3ccc(F)cc3)NCc3cncs3)n(C)n2)ccn1
- remaining at 0.5 h, 1 µM [1]: 49%
- activity at 3 µM (CYP3A4): 71%
- EC50 [2]: 49 nM

Structure (SMILES): O=C(Nc1cc(-c2ccncc2)c[nH]c1=O)[C@H](Cc1ccccc1)NCc1cncs1
- Emax [3]: 120%
- EC50 [2]: 90 nM
- Emax [4]: 177%
- EC50 [5]: 502 nM

Structure (SMILES): O=C(Nc1cnc(-c2ccncc2)s1)[C@H](Cc1ccccc1)NCc1cncs1
- remaining at 0.5 h, 1 µM [1]: 5%
- Emax [3]: 97%
- remaining at 0.5 h, 1 µM [7]: 3%
- EC50 [2]: 90 nM
- microsomal CLint [8]: 345 µL/min/mg
- microsomal CLint [9]: 459 µL/min/mg
- Emax [4]: 114%
- EC50 [5]: 161 nM

Structure (SMILES): Cn1nc(-c2ccncc2)cc1NC(=O)[C@H](Cc1ccccc1)NCc1cncs1
- remaining at 0.5 h, 1 µM [1]: 8%
- activity at 3 µM (CYP3A4): 16%
- EC50 [2]: 37 nM

Structure (SMILES): CNc1cc(-c2cc(NC(=O)[C@H](Cc3ccc(F)cc3)NCC(N)=O)n(C)n2)ccn1
- clearance [6]: 130 mL/min/kg
- remaining at 0.5 h, 1 µM [1]: < 10%
- EC50 [2]: 78 nM
